Calls of active or inactive are those of the source.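 How the source made its calls, unless noted: active means Her2 level under about 52% in both replicate screens, with viability over 70% of control (limit read from the data); inconclusive means Her2 under the limit in one screen only, or viability under 70%; inactive means Her2 level above the set limit.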

Test [1] in a line: Her2 expression decrease, cell viability multiplex – SKBR3 breast tumor cells, AlphaScreen, ATP viability, primary screen (AID 461).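 On Her2 level: lower value means less Her2 protein in the cells.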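 On viability: percent of carrier control wells set as 100% viability.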 The conditions noted are these: SKBR3 Her2 protein level, 18-24 h, measured here: SKBR3 viability, ATP luminescence, at 10 µM. Background: Bead proximity is the source of the signal in Alpha formats.
Test [2] concerns the target Receptor tyrosine-protein kinase erbB-2 (Homo sapiens) (UniProt P04626). The test is described as above. The note with it: 18-24 h, at 10 µM, stronger effect = lower value.
Test [3] can be described thus: reduced viability of SK-BR-3 breast cancer cells – cell-based, 24 h, human, pilot screen (AID 572;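 active means viability at or below 10% of carrier control in both of two separate runs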;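 further: compound exposure lasted between 18 and 24 h rather than exactly 24 h; 100% = carrier-treated control wells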). The note with it: SK-BR-3 viability, CellTiter-Glo luminescence, at 10 µM, stronger effect = lower value.
The nature of test [4]: HUVEC growth inhibition – cell-based, human, primary screen (AID 575;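 active means viability at or below 30% in both replicate assays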;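 further: 100% = median of untreated cell wells with 0.1% DMSO on each plate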). The conditions noted are these: HUVEC proliferation, CellTiter-Glo luminescence, 72 h; at 10 µM; stronger effect = lower value. A digest of the protocol: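 Material: primary human umbilical vein endothelial cells / Schedule: 72 h exposure, 37 °C, 5% CO2, 30 min RT equilibration / Signal: ATP-based CellTiter-Glo luminescent read / Read-out basis: percent of median DMSO-control luminescence / Control set: 32 DMSO-only cell-control wells (high), 32 MePR drug-control wells (low) per plate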
Background: ATP-based viability assays read luminescence as a measure of living cells.

Test [5] can be described thus: H69AR cell proliferation blockers – human, duplicate replicates, primary screen (AID 580;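 active means viability at or under a set limit in both replicates, limit being median viability minus 3 SD, cut at about 48% in these data, passing the limit was not always enough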;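 further: 100% = mean luminescence of untreated wells and 0% = no signal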). The note with it: H69AR lung tumor cells viability, ATP luminescence, 72 h; at 10 µM; stronger effect = lower value.
A short description of test [6]: MRP1 drug-resistance reversers in H69AR cells – cell-based, doxorubicin co-treatment, pilot screen (AID 601;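 active means viability loss from added drug above about 55%, and viability with drug at most 40%, in both replicates, limit read from the data, passing the limit was not always enough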). The note with it: CellTiter-Glo, 72 h, at 10 µM; for differential viability (reversal): stronger effect = higher value.
Test [7] in a line: yeast transport mutant growth inhibition pilot in 384-well plates, post-Golgi transport modulator project (AID 636; in the data active means inhibition above about 31%). The note with it: absorbance 615 nm, about 18 h, stronger effect = higher value.
Test [8] can be described thus: growth suppression of yeast trafficking mutant, preliminary HTS, modulators of trafficking downstream of Golgi apparatus project, 1536-format plate, OD 615 nm (AID 637; in the data active means inhibition above about 30%). The conditions noted are these: yeast transport mutant growth, absorbance 615 nm, 18 h; stronger effect = higher value.
Setting [9] is: H69AR cells + 2 uM doxorubicin, measured here: viability with 2 uM doxorubicin, stronger effect = lower value.
The mark [10] stands for this setting: H69AR cells, compound alone cytotoxicity.

Sequence of Receptor tyrosine-protein kinase erbB-2 (Homo sapiens) (P04626 whole entry, looked up): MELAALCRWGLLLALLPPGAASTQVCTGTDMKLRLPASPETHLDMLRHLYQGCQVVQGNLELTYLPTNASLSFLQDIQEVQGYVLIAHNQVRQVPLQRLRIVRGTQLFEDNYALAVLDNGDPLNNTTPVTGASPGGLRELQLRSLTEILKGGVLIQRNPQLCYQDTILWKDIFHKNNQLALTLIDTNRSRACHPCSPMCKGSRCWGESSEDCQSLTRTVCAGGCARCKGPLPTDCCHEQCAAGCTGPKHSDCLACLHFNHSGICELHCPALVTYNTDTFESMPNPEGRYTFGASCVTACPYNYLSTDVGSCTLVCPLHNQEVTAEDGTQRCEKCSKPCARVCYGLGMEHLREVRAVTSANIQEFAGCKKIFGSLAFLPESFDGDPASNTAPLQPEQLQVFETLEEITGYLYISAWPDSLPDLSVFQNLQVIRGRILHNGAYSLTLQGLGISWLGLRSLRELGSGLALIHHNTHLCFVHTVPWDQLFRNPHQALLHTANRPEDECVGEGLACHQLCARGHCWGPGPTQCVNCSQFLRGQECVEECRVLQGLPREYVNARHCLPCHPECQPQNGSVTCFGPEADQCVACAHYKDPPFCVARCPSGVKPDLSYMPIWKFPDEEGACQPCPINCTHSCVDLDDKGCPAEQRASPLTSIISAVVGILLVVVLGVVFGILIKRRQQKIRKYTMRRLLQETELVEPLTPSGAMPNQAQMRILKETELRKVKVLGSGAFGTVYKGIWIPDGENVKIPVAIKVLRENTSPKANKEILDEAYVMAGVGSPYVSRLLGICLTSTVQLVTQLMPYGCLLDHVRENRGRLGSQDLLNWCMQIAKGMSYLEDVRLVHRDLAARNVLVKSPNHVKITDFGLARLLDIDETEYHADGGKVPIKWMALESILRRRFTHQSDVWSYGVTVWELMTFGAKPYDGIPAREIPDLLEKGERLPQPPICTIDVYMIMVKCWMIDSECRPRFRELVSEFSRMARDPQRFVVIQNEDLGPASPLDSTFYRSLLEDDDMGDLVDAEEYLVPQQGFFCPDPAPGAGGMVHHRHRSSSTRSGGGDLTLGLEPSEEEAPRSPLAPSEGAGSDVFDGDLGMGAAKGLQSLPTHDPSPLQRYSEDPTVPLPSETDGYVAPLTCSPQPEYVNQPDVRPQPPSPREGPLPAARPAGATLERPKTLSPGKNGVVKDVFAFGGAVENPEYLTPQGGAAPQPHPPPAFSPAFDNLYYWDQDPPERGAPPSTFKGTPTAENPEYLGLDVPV

As to `CCc1ccc2nc(NC(=O)CSCc3c(C)noc3C)sc2c1`, the viability in test [1] is 88.5%; in test [3], 88.5% (inactive); in test [4], 52.5% (inactive); in test [5], 87.2% (inactive); in test [6] (setting [9]), 97.6%; in test [6] (setting [10]), 87.2%. Besides, the Her2 level in test [2] is 110% (inactive). Further, the differential viability (reversal) in test [6] (H69AR cells + 2 uM doxorubicin) was -10.5% (inactive). The inhibition in test [7] was -0.67% (inactive); in test [8] it was -7.54% (inactive).
In the case of `COc1ccc(N2CCN(c3ccc(NC(=O)C4CCCCC4)cc3C#N)CC2)cc1`, the viability in test [1] was 98%; in test [3], 98% (inactive); in test [4], 78.6% (inactive); in test [5] it was 93% (inactive); in test [6] (setting [9]) it was 90.4%; in test [6] (setting [10]), 93%. The Her2 level in test [2] was 84% (inactive). In addition, the differential viability (reversal) in test [6] (H69AR cells + 2 uM doxorubicin) was 2.67% (inactive). For the same compound, the figures for the inhibition in test [7] and in test [8] were -1.76% (inactive) and -2.22% (inactive), respectively.
In the case of `O=S(=O)(Nc1ncccn1)c1ccc(Nc2ncnc3ccccc23)cc1`, the viability is 97.5% in test [1]; 97.5% (inactive) in test [3]; 81.2% (inactive) in test [4]; 95.7% (inactive) in test [5]; 94.5% in test [6] (setting [9]); 95.7% in test [6] (setting [10]). Moreover, in test [2], the Her2 level was 93% (inactive). For the same compound, the differential viability (reversal) in test [6] (H69AR cells + 2 uM doxorubicin) is 1.15% (inactive). The inhibition in test [7] is -7.57% (inactive); in test [8], 3.11% (inactive).
As for `O=S(=O)(NCCc1ccccc1F)c1cccc(S(=O)(=O)N2CCOCC2)c1`, the viability is 87% in test [1]; 87% (inactive) in test [3]; 96.8% (inactive) in test [4]; 97.5% (inactive) in test [5]; 88.2% in test [6] (setting [9]); 97.5% in test [6] (setting [10]). Also, the Her2 level in test [2] is 94.5% (inactive). In addition, in test [6] (H69AR cells + 2 uM doxorubicin), the differential viability (reversal) was 9.29% (inactive). The inhibition was -3.42% (inactive) in test [7] and 3.77% (inactive) in test [8].
Turning to `CC(NS(=O)(=O)c1ccc(F)cc1)C(c1cccs1)N1CCN(C)CC1` (stereo not given), the viability is 118% in test [1]; 118% (inactive) in test [3]; 87.9% (inactive) in test [4]; 96.7% (inactive) in test [5]; 82.3% in test [6] (setting [9]); 96.7% in test [6] (setting [10]). Moreover, in test [2], the Her2 level is 133% (inactive). Besides, in test [6] (H69AR cells + 2 uM doxorubicin), the differential viability (reversal) is 14.4% (inactive). The inhibition is -3.29% (inactive) in test [7] and -5.67% (inactive) in test [8].
For `O=C(CNS(=O)(=O)c1ccc(Br)s1)N1CCCC1`, the viability is 118% in test [1]; 118% (inactive) in test [3]; 98.7% (inactive) in test [4]; 99.9% (inactive) in test [5]; 90.1% in test [6] (setting [9]); 99.9% in test [6] (setting [10]). Besides, the Her2 level in test [2] is 115% (inactive). The differential viability (reversal) in test [6] (H69AR cells + 2 uM doxorubicin) was 9.79% (inactive). Besides, the inhibition is -2.11% (inactive) in test [7] and 6.89% (inactive) in test [8].
On to `Cc1cc(NC(=O)CN2CCC(O)(c3cccc(F)c3)CC2)no1`, for which the viability is 97% in test [1]; 97% (inactive) in test [3]; 110% (inactive) in test [4]; 109% (inactive) in test [5]; 86.6% in test [6] (setting [9]); 109% in test [6] (setting [10]). The Her2 level in test [2] was 107% (inactive). Further, the differential viability (reversal) in test [6] (H69AR cells + 2 uM doxorubicin) was 22.5% (inactive). For the same compound, the values for the inhibition in test [7] and in test [8] were -0.27% (inactive) and -6.83% (inactive), respectively.
For the compound `Cc1ccccc1OCCN1C(=O)NC2(CCc3ccccc32)C1=O` (stereo not given), the viability in test [1] was 94.5%; in test [3], 94.5% (inactive); in test [4], 92.9% (inactive); in test [5], 82.7% (inactive); in test [6] (setting [9]) it was 82.7%; in test [6] (setting [10]), 82.7%. Moreover, the Her2 level in test [2] is 83.5% (inactive). Also, the differential viability (reversal) in test [6] (H69AR cells + 2 uM doxorubicin) was 0.01% (inactive). Moreover, the inhibition in test [7] was -6.62% (inactive); in test [8], 0% (inactive).
As for `COC(=O)c1c(N)nc(C)n1-c1ccc(OC)cc1`, the viability in test [1] was 86.5%; in test [3], 86.5% (inactive); in test [4], 95.9% (inactive); in test [5], 96.1% (inactive); in test [6] (setting [9]), 91.5%; in test [6] (setting [10]), 96.1%. The Her2 level in test [2] was 91% (inactive). In addition, the differential viability (reversal) in test [6] (H69AR cells + 2 uM doxorubicin) is 4.61% (inactive). For the same compound, the results for the inhibition in test [7] and in test [8] were -3.33% (inactive) and -3.77% (inactive), respectively.
Take `Cc1nnc(SCc2ccccc2)n1N`: the viability in test [1] was 104%; in test [3], 104% (inactive); in test [4] it was 103% (inactive); in test [5] it was 99.6% (inactive); in test [6] (setting [9]) it was 98.9%; in test [6] (setting [10]) it was 99.6%. Further, in test [2], the Her2 level was 98% (inactive). In addition, the differential viability (reversal) in test [6] (H69AR cells + 2 uM doxorubicin) was 0.72% (inactive). The inhibition in test [7] is -0.67% (inactive); in test [8] it was -5.32% (inactive).
In the case of `CCOC(=O)c1ccccc1NC(=O)N1CCn2c(C)ccc2C1CC` (stereo not given), the viability in test [1] is 107%; in test [3] it was 107% (inactive); in test [4] it was 103% (inactive); in test [5] it was 84.8% (inactive); in test [6] (setting [9]), 83.2%; in test [6] (setting [10]), 84.8%. Moreover, the Her2 level in test [2] was 88% (inactive). The differential viability (reversal) in test [6] (H69AR cells + 2 uM doxorubicin) was 1.62% (inactive). Besides, the inhibition is -4.46% (inactive) in test [7] and -4.92% (inactive) in test [8].
With `CC(=O)N1CCN(c2ccc(N=Cc3c(O)n(Cc4ccccc4)c(=O)[nH]c3=O)cc2)CC1`, the viability is 89% in test [1]; 89% (inactive) in test [3]; 83.5% (inactive) in test [4]; 94.6% (inactive) in test [5]; 98.2% in test [6] (setting [9]); 94.6% in test [6] (setting [10]). For the same compound, the Her2 level in test [2] is 87.5% (inactive). In addition, the differential viability (reversal) in test [6] (H69AR cells + 2 uM doxorubicin) was -3.64% (inactive). Besides, the figures for the inhibition in test [7] and in test [8] were -0.91% (inactive) and 0.95% (inactive), respectively.
Consider `CCOC(=O)c1cccc(NC(=O)c2ccco2)c1`, for which the viability is 95.5% in test [1]; 95.5% (inactive) in test [3]; 114% (inactive) in test [4]; 91.9% (inactive) in test [5]; 88.1% in test [6] (setting [9]); 91.9% in test [6] (setting [10]). Also, the Her2 level in test [2] is 92.5% (inactive). For the same compound, the differential viability (reversal) in test [6] (H69AR cells + 2 uM doxorubicin) is 3.72% (inactive). The inhibition is -0.77% (inactive) in test [7] and -1.17% (inactive) in test [8].
For `O=c1[nH]cnc2c1nc(SCc1ccccc1)n2C1OC(CO)C(O)C1O` (stereo not given), the viability in test [1] is 94.5%; in test [3], 94.5% (inactive); in test [4] it was 92.4% (inactive); in test [5], 101% (inactive); in test [6] (setting [9]), 92.2%; in test [6] (setting [10]) it was 101%. Besides, the Her2 level in test [2] is 88% (inactive). Also, in test [6] (H69AR cells + 2 uM doxorubicin), the differential viability (reversal) was 8.52% (inactive). The inhibition in test [7] is -5.54% (inactive); in test [8] it was 4.6% (inactive).

For orientation: viability means a read-out of living cells in per cent, often relative to untreated cells. Broadly, the inhibition is the change of the read-out against control, counted positive when it falls.

Source of the values: PubChem BioAssay.
